The values below come from PMC4576835 (Clinical and experimental pharmacology & physiology, 2009).

Assay [1] addresses T1, glypican-1 binding to Slit protein (Homo sapiens, UniProt O94813, DEL1116-1124).
T1 sequence (O94813 with tags, fused parts or gaps DEL1116-1124): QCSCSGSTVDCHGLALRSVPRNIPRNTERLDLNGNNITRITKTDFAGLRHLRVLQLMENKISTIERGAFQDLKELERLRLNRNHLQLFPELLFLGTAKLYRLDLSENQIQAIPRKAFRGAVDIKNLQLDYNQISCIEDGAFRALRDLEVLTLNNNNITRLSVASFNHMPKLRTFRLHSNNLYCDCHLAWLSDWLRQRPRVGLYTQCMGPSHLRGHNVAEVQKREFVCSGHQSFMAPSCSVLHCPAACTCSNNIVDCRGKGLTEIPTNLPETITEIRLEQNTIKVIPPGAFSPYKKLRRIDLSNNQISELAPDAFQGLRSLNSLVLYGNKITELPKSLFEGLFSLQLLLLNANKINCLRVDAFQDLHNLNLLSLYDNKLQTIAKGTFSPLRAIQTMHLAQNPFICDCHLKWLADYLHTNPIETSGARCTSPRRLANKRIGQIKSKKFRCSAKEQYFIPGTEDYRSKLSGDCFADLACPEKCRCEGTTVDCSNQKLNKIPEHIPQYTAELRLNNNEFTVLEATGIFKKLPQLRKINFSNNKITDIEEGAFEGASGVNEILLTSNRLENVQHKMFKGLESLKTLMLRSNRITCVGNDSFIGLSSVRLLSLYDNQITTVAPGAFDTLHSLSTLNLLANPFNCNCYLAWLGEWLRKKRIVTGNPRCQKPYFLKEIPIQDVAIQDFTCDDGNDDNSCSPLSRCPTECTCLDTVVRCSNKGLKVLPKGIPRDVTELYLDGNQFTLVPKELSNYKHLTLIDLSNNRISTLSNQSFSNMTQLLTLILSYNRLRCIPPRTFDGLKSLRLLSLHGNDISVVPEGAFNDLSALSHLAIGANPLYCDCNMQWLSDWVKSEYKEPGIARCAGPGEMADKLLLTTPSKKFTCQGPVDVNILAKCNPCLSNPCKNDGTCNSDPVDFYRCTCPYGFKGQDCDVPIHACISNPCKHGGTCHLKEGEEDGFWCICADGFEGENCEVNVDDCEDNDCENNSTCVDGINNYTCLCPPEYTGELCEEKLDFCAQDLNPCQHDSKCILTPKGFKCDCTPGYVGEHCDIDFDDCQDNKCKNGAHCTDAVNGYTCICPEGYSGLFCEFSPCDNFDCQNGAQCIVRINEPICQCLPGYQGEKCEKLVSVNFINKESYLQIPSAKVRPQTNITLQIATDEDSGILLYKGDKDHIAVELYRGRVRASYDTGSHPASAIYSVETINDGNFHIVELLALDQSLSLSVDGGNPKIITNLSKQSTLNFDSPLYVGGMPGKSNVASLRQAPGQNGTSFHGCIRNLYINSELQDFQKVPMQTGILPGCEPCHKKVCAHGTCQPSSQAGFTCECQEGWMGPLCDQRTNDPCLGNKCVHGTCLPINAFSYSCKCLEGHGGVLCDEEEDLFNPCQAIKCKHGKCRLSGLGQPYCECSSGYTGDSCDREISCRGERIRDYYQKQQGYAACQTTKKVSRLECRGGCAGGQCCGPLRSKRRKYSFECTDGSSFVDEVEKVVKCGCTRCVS
The assay can be described thus: ELISA of glypican-1–Fc binding to immobilised human full-length Slit-2. A digest of the protocol:
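Wells coated overnight with His-tagged uncleavable full-length human Slit-2 (HEK293-expressed, Ni-agarose purified), 5 μg/well in PBS; blocked 2 h with 10% FBS/TBST. Glycanated glypican-1–Fc (HEK293, DEAE then protein A) added at 1 μg/mL in PBS, 18 h, room temperature. Detection: biotinylated anti-human Fc, HRP-streptavidin, o-phenylenediamine, 450 nm. Non-specific binding from BSA-coated wells; bound amount read from glypican-1–Fc standard curve; replicates.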
A general note: An ELISA detects its analyte on a solid surface through an enzyme-linked reagent.

For assay [2] the following is noted: in whole blood; cited from earlier work.

Regarding `Cc1ccc(C(=O)Nc2ccc(S(=O)(=O)O)c3cc(S(=O)(=O)O)cc(S(=O)(=O)O)c23)cc1NC(=O)c1cccc(NC(=O)Nc2cccc(C(=O)Nc3cc(C(=O)Nc4ccc(S(=O)(=O)O)c5cc(S(=O)(=O)O)cc(S(=O)(=O)O)c45)ccc3C)c2)c1` [suramin], in assay [1] (read-out: inhibition of glypican binding to Slit), the inhibition (as a rule, how much of the control response was suppressed) at 5 µM turned out to be 53%. In the case of `O=S(=O)(O)c1cc2c(O)c(c1)Cc1cc(S(=O)(=O)O)cc(c1O)Cc1cc(S(=O)(=O)O)cc(c1O)Cc1cc(S(=O)(=O)O)cc(c1O)Cc1cc(S(=O)(=O)O)cc(c1O)Cc1cc(S(=O)(=O)O)cc(c1O)Cc1cc(S(=O)(=O)O)cc(c1O)Cc1cc(S(=O)(=O)O)cc(c1O)C2` [GL-522-Y-1, cyclic octaphenol-octasulphonic acid], the results for the “inhibition of glypican binding to Slit” value in assay [1] (at 5 μmol/L) and in assay [1] (at 50 μmol/L) were 61% and 67%, respectively. Also, the anticoagulant activity result in assay [2] was “no significant anticoagulant activity”. As to `CO[C@H]1O[C@H](COS(=O)(=O)O)[C@@H](O[C@@H]2O[C@@H](C(=O)O)[C@@H](O[C@H]3O[C@H](COS(=O)(=O)O)[C@@H](O[C@@H]4O[C@H](C(=O)O)[C@@H](O[C@H]5O[C@H](COS(=O)(=O)O)[C@@H](O)[C@H](O)[C@H]5NS(=O)(=O)O)[C@H](O)[C@H]4O)[C@H](OS(=O)(=O)O)[C@H]3NS(=O)(=O)O)[C@H](O)[C@H]2OS(=O)(=O)O)[C@H](O)[C@H]1NS(=O)(=O)O` [fondaparinux], in assay [1] (at concentrations up to 50 μmol/L), the “inhibition of glypican–Slit binding (in words)” value is “completely inactive”.
